Results taken from ChEMBL document CHEMBL1142454, “Synthesis and evaluation of novel 4-amino-4,6-androstadiene-3,17-dione: an analog of formestane” (2008).

Columns and labels:
Set-up in all cases: scale not given: the % may be the effect or the level left
[1] = system: U-251; experiment: Antitumor activity against human U251 cells assessed as reduction of cell growth at 10 uM after 48 hrs by SRB assay; format: functional
In short: (§1)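 NCI-60 one-dose primary screen at 10^-5 M final. Cells grown in RPMI 1640 with 5% FBS and 2 mM L-glutamine, plated at 5000–40,000 cells/well and preincubated 24 h at 37 °C, 5% CO2. Drug stocks in DMSO, diluted in medium with gentamicin. Exposure 48 h, then fixed in situ with TCA (10% final) for 60 min at 4 °C. Stained with 0.4% SRB in 1% acetic acid, bound dye solubilized in 10 mM trizma base, absorbance read at 515 nm. Reported as mean growth percent; negative values indicate cell kill.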

[2] = system: MCF7; experiment: Antitumor activity against human MCF7 cells assessed as reduction of cell growth at 10 uM after 48 hrs by SRB assay; format: functional
In short: (§2)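 NCI 60-cell-line primary screen, single dose 10^-5 M (final). Cells grown in RPMI 1640 with 5% FBS and 2 mM L-glutamine, seeded at 5000–40,000 cells/well and preincubated 24 h at 37 °C, 5% CO2. Compound is dissolved in DMSO, diluted in medium with gentamicin, and exposed 48 h. Cells are fixed with 10% TCA (final) and stained with 0.4% SRB; absorbance is read at 515 nm. Readout is growth percentage.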

[3] = system: SW-620; experiment: Antitumor activity against human SW620 cells assessed as reduction of cell growth at 10 uM after 48 hrs by SRB assay; format: functional; in short: as §1
[4] = system: UACC-257; experiment: Antitumor activity against human UACC-257 cells assessed as reduction of cell growth at 10 uM after 48 hrs by SRB assay; format: functional; in short: as §1
[5] = system: HL-60(TB); experiment: Antitumor activity against human HL-60(TB) cells assessed as reduction of cell growth at 10 uM after 48 hrs by SRB assay; format: functional; in short: as §2
[6] = Antitumor activity against human 786-O cells assessed as reduction of cell growth at 10 uM after 48 hrs by SRB assay; format: functional, 786-0; in short: as §2
[7] = system: MDA-MB-231; experiment: Antitumor activity against human MDA-MB-231/ATCC cells assessed as reduction of cell growth at 10 uM after 48 hrs by SRB assay; format: functional; in short: as §2
[8] = system: SK-MEL-5; experiment: Antitumor activity against human SK-MEL-5 cells assessed as reduction of cell growth at 10 uM after 48 hrs by SRB assay; format: functional; in short: as §2
[9] = system: UO-31; experiment: Antitumor activity against human UO-31 cells assessed as reduction of cell growth at 10 uM after 48 hrs by SRB assay; format: functional; in short: as §1
[10] = system: BT-549; experiment: Antitumor activity against human BT-549 cells assessed as reduction of cell growth at 10 uM after 48 hrs by SRB assay; format: functional; in short: as §2
[11] = system: CCRF-CEM; experiment: Antitumor activity against human CCRF-CEM cells assessed as reduction of cell growth at 10 uM after 48 hrs by SRB assay; format: functional; in short: as §2
[12] = system: TK-10; experiment: Antitumor activity against human TK-10 cells assessed as reduction of cell growth at 10 uM after 48 hrs by SRB assay; format: functional; in short: as §1
[13] = system: MCF7; experiment: Antitumor activity against human doxorubicin-resistant MCF7 cells assessed as reduction of cell growth at 10 uM after 48 hrs by SRB assay; format: functional; in short: as §1
[14] = system: PC-3; experiment: Antitumor activity against human PC-3 cells assessed as reduction of cell growth at 10 uM after 48 hrs by SRB assay; format: functional; in short: as §2
[15] = system: KM12; experiment: Antitumor activity against human KM12 cells assessed as reduction of cell growth at 10 uM after 48 hrs by SRB assay; format: functional; in short: as §2
[16] = system: HOP-62; experiment: Antitumor activity against human HOP-62 cells assessed as reduction of cell growth at 10 uM after 48 hrs by SRB assay; format: functional; in short: as §2
[17] = system: A498; experiment: Antitumor activity against human A-498 cells assessed as reduction of cell growth at 10 uM after 48 hrs by SRB assay; format: functional; in short: as §2
[18] = system: SNB-75; experiment: Antitumor activity against human SNB75 cells assessed as reduction of cell growth at 10 uM after 48 hrs by SRB assay; format: functional; in short: as §2
[19] = system: NCI-H522; experiment: Antitumor activity against human NCI-H522 cells assessed as reduction of cell growth at 10 uM after 48 hrs by SRB assay; format: functional; in short: as §2
[20] = system: COLO 205; experiment: Antitumor activity against human COLO205 cells assessed as reduction of cell growth at 10 uM after 48 hrs by SRB assay; format: functional; in short: as §2
[21] = system: DU-145; experiment: Antitumor activity against human DU145 cells assessed as reduction of cell growth at 10 uM after 48 hrs by SRB assay; format: functional; in short: as §2
[22] = system: CAKI-1; experiment: Antitumor activity against human Caki-1 cells assessed as reduction of cell growth at 10 uM after 48 hrs by SRB assay; format: functional; in short: as §2
[23] = system: M14; experiment: Antitumor activity against human M14 cells assessed as reduction of cell growth at 10 uM after 48 hrs by SRB assay; format: functional; in short: as §2
[24] = system: SK-OV-3; experiment: Antitumor activity against human SKOV3 cells assessed as reduction of cell growth at 10 uM after 48 hrs by SRB assay; format: functional; in short: as §2
[25] = system: NCI-H322M; experiment: Antitumor activity against human NCI-H322M cells assessed as reduction of cell growth at 10 uM after 48 hrs by SRB assay; format: functional; in short: as §2
[26] = system: HT-29; experiment: Antitumor activity against human HT-29 cells assessed as reduction of cell growth at 10 uM after 48 hrs by SRB assay; format: functional; in short: as §2
[27] = system: OVCAR-5; experiment: Antitumor activity against human OVCAR5 cells assessed as reduction of cell growth at 10 uM after 48 hrs by SRB assay; format: functional; in short: as §2
[28] = system: IGROV-1; experiment: Antitumor activity against human IGROV1 cells assessed as reduction of cell growth at 10 uM after 48 hrs by SRB assay; format: functional; in short: as §2
[29] = system: OVCAR-8; experiment: Antitumor activity against human OVCAR8 cells assessed as reduction of cell growth at 10 uM after 48 hrs by SRB assay; format: functional; in short: as §2
[30] = system: MOLT-4; experiment: Antitumor activity against human MOLT-4 cells assessed as reduction of cell growth at 10 uM after 48 hrs by SRB assay; format: functional; in short: as §2
[31] = system: UACC-62; experiment: Antitumor activity against human UACC-62 cells assessed as reduction of cell growth at 10 uM after 48 hrs by SRB assay; format: functional; in short: as §1
[32] = system: ACHN; experiment: Antitumor activity against human ACHN cells assessed as reduction of cell growth at 10 uM after 48 hrs by SRB assay; format: functional; in short: as §2
[33] = system: SR; experiment: Antitumor activity against human SR cells assessed as reduction of cell growth at 10 uM after 48 hrs by SRB assay; format: functional; in short: as §1
[34] = system: K562; experiment: Antitumor activity against human K-562 cells assessed as reduction of cell growth at 10 uM after 48 hrs by SRB assay; format: functional; in short: as §2
[35] = system: SF-268; experiment: Antitumor activity against human SF-268 cells assessed as reduction of cell growth at 10 uM after 48 hrs by SRB assay; format: functional; in short: as §2
[36] = system: EKVX; experiment: Antitumor activity against human EKVX cells assessed as reduction of cell growth at 10 uM after 48 hrs by SRB assay; format: functional; in short: as §2
[37] = system: Malme-3M; experiment: Antitumor activity against human MALME-3M cells assessed as reduction of cell growth at 10 uM after 48 hrs by SRB assay; format: functional; in short: as §2
[38] = Antitumor activity against human HCT 116 cells assessed as reduction of cell growth at 10 uM after 48 hrs by SRB assay; format: functional; in short: as §2

C[C@]12CCC(=O)C(Oc3ccccc3)=C1CC[C@@H]1[C@@H]2CC[C@]2(C)C(=O)CC[C@@H]12
Activity [1]: 91.35% | Activity [2]: 103.22% | Activity [3]: 120.45% | Activity [4]: 108.45% | Activity [5]: 105.95% | Activity [6]: 100.78% | Activity [7]: 109.86% | Activity [8]: 94.23% | Activity [9]: 76.98% | Activity [10]: 110.1% | Activity [11]: 90.45% | Activity [12]: 122.99% | Activity [13]: 90.34% | Activity [14]: 89.25% | Activity [15]: 115.72% | Activity [16]: 106.47% | Activity [17]: 103% | Activity [18]: 91.11% | Activity [19]: 87.31% | Activity [20]: 115.44% | Activity [21]: 107.32% | Activity [22]: 112.48% | Activity [23]: 102.62% | Activity [24]: 117.4% | Activity [25]: 106.72% | Activity [26]: 100.27% | Activity [27]: 97.47% | Activity [28]: 55.73% | Activity [29]: 93.48% | Activity [30]: 105.63% | Activity [31]: 87.46% | Activity [32]: 105.72% | Activity [33]: 66.91% | Activity [34]: 86.08% | Activity [35]: 113.44% | Activity [36]: 104.06% | Activity [37]: 120.52% | Activity [38]: 99.87%
